Positions count from the first letter of the chain named.

In data set [1] the test system is T1, Nonstructural protein 5A (Hepatitis C virus), Q5L478 [Y93H].
T1 sequence (whole entry): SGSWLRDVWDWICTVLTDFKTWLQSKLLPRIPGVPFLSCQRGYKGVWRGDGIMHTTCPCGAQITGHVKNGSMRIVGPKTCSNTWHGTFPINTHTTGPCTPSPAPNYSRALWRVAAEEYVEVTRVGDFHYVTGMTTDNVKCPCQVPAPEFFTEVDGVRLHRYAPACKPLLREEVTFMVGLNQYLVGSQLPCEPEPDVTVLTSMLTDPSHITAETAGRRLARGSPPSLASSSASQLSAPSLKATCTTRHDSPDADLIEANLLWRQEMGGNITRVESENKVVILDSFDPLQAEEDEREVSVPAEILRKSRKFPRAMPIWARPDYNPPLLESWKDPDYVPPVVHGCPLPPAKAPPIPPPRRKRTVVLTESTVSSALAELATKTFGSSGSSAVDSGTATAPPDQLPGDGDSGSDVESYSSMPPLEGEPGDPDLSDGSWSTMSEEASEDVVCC
The data set can be described thus: Inhibition of NS5A Y93H mutant in HuH7 cell infected HCV genotype 1b Con1 assessed as decrease in viral replication after 4 days by luciferase reporter gene assay relative to wild type protein. To be noted: Hepatitis C virus (isolate Con1). Put shortly:
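Stable subgenomic luciferase replicons in Huh-7 cells: genotype 1b-Con1 carrying NS5A Y93H or Y93N, tested alongside the wild-type replicon. Cells are incubated 4 days with compound in DMEM with 5% FBS. Luciferase read-out, EC50 from a 4-parameter logistic fit, expressed as fold change versus wild type.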

A short description of data set [2]: Half life in mouse at 3 mg/kg, iv by LC-MS method. The format is ADME, organism-based. The following applies: in vivo. Put shortly:
(§1)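 Single dose, 3 mg/kg, in mouse or rat. IV vehicle: DMSO:Tween 80:PEG-400:D5W 2:5:20:73 (v/v). PO vehicle: Phosol 53 MCT:PEG-400:Poloxamer 124:Cremophor RH40 40:20:20:20 (w/w). Acetonitrile protein precipitation, then LC-MS/MS in negative-ion MRM against an internal standard; LOQ ~20 ng/mL.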

A short description of data set [3]: Drug level in dog at 2.5 mg/kg, po at 24 hrs by LC-MS method. The data set is classed as ADME, organism-based, Canis lupus familiaris. To be noted: in vivo, read-out: Drug uptake. The procedure, abridged:
(§2)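 Single dose in dog or monkey, 1 mg/kg IV or 2.5 mg/kg PO. Plasma drug measured by LC-MS after acetonitrile protein precipitation with an internal standard. Quantified by linear regression of parent/internal-standard peak-area ratio against spiked standards.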

Data set [4] can be described thus: Half life in rat at 3 mg/kg, iv by LC-MS method. The data set is classed as ADME, organism-based. The following applies: in vivo. The procedure, abridged: as §1
The nature of data set [5]: AUClast in monkey at 1 mg/kg, iv by LC-MS method. The format is ADME, organism-based, Macaca mulatta. Set-up: dose 1 mg/kg, time 0 - last, route intravenous. The following applies: rhesus monkey, in vivo. Put shortly: as §2
Data set [6] in a line: Drug level in rat at 3 mg/kg, po at 24 hrs by LC-MS method. The format is ADME, organism-based. To be noted: in vivo, read-out: Drug uptake. The procedure, abridged: as §1
A short description of data set [7]: AUClast in monkey at 2.5 mg/kg, po by LC-MS method. The format is ADME, organism-based, Macaca mulatta. Further details: dose 2.5 mg/kg, time 0 - last, route oral. The following applies: rhesus monkey, in vivo. The procedure, abridged: as §2
A short description of data set [8]: Oral bioavailability in dog at 2.5 mg/kg by LC-MS method. The following applies: in vivo. The format is ADME, organism-based, Canis lupus familiaris. The procedure, abridged:
as §2

Data set [9] can be described thus: Tmax in mouse at 3 mg/kg, po by LC-MS method. The data set is classed as ADME, organism-based. The following applies: in vivo.
Data set [10] is described as follows: Cmax in dog at 2.5 mg/kg, po by LC-MS method. The data set is classed as ADME, organism-based, Canis lupus familiaris. Further details: dose 2.5 mg/kg, route oral. The following applies: in vivo. Put shortly:
as §2

Data set [11] relates to T2, Nonstructural protein 5A (Hepatitis C virus), Q5L478 [Y93C].
T2 sequence (whole entry): T1 sequence (whole entry) with H93C
The experiment in a line: Inhibition of NS5A Y93C mutant in HuH7 cell infected HCV genotype 1a H77 assessed as decrease in viral replication after 4 days by luciferase reporter gene assay relative to wild type protein. To be noted: Hepatitis C virus (isolate H77). Put shortly: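 Stable subgenomic luciferase replicons in Huh-7 cells: genotype 1a-H77 carrying NS5A substitutions M28T, Q30E, Q30R, Y93C, Y93H or Y93N, tested alongside the wild-type replicon. Cells are incubated 4 days with compound in DMEM with 5% FBS. Luciferase read-out, EC50 by 4-parameter logistic fit, and fold change versus wild type.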

A short description of data set [12]: Cmax in rat at 3 mg/kg, po by LC-MS method. Further details: dose 3 mg/kg, route oral. The format is ADME, organism-based. The following applies: in vivo. Put shortly: as §1
Data set [13] can be described thus: Tmax in dog at 2.5 mg/kg, po by LC-MS method. The data set is classed as ADME, organism-based, Canis lupus familiaris. The following applies: in vivo. The procedure, abridged:
as §2

The nature of data set [14]: Drug level in monkey at 2.5 mg/kg, po at 24 hrs by LC-MS method. The following applies: rhesus monkey, in vivo, read-out: Drug uptake. The data set is classed as ADME, organism-based, Macaca mulatta. The procedure, abridged:
as §2

Data set [15] is described as follows: Tmax in monkey at 2.5 mg/kg, po by LC-MS method. The format is ADME, organism-based, Macaca mulatta. To be noted: rhesus monkey, in vivo. Put shortly: as §2
Data set [16] can be described thus: AUClast in dog at 2.5 mg/kg, po by LC-MS method. The format is ADME, organism-based, Canis lupus familiaris. Further details: dose 2.5 mg/kg, route oral, time 0 - last. The following applies: in vivo. Put shortly: as §2
Data set [17] can be described thus: Drug level in mouse at 3 mg/kg, po at 24 hrs by LC-MS method. The format is ADME, organism-based. The following applies: in vivo, read-out: Drug uptake. The procedure, abridged:
as §1

The nature of data set [18]: Apparent volume of distribution in dog at 1 mg/kg, iv by LC-MS method. The format is ADME, organism-based, Canis lupus familiaris. The following applies: in vivo, read-out: Vc. The procedure, abridged: as §2
Data set [19] is described as follows: Apparent volume of distribution in monkey at 1 mg/kg, iv by LC-MS method. The data set is classed as ADME, organism-based, Macaca mulatta. To be noted: rhesus monkey, in vivo, read-out: Vc. Put shortly:
as §2

Data set [20] in a line: Oral bioavailability in rat at 3 mg/kg by LC-MS method. To be noted: in vivo. The data set is classed as ADME, organism-based. Put shortly:
as §1

The nature of data set [21]: Half life in rat at 3 mg/kg, po by LC-MS method. The following applies: in vivo. The data set is classed as ADME, organism-based. The procedure, abridged:
as §1

Data set [22] is described as follows: AUClast in rat at 3 mg/kg, po by LC-MS method. The format is ADME, organism-based. To be noted: in vivo. Set-up: dose 3 mg/kg, route oral, time 0 - last. The procedure, abridged: as §1
A short description of data set [23]: Apparent volume of distribution in mouse at 3 mg/kg, iv by LC-MS method. The format is ADME, organism-based. To be noted: in vivo, read-out: Vc. Put shortly: as §1

With `COC(=O)N[C@H](C(=O)N1CCC[C@H]1c1nc2cc([C@H]3CC[C@H](c4cc5nc([C@@H]6CCCN6C(=O)[C@@H](NC(=O)OC)[C@@H](C)OC)[nH]c5cc4F)N3c3cc(F)c(N4CCC(c5ccc(F)cc5)CC4)c(F)c3)c(F)cc2[nH]1)[C@@H](C)OC` [PIBRENTASVIR], the fold change (FC) was 0.6 in data set [1] and 1.7 in data set [11]. For the same molecule, the half-life in data set [2] was 2 h; in [4] it was 6.2 h; in data set [21] it was 7 h. The concentration at 24 h worked out at 82 nM in [3], 41 nM in data set [6], 17 nM in data set [14] and 467 nM in data set [17]. Also, the AUC(0-t) in [5] was 6470 ng·h/mL; in data set [7] it was 2250 ng·h/mL; in [16] it was 5990 ng·h/mL; in [22], 3600 ng·h/mL. In addition, the bioavailability in [8] was found to be 29.8%; in [20], 9.9%. In addition, the time of peak concentration (Tmax) worked out at 11 h in data set [9], 3.67 h in data set [13] and 4 h in data set [15]. Besides, the Cmax in [10] turned out to be 562 nM; in [12], 250 nM. The Vd is 0.1 L/kg in [18], 0.07 L/kg in [19] and 0.09 L/kg in data set [23].

For the origin of these results see ChEMBL document CHEMBL4177761, “Highlights of the Structure-Activity Relationships of Benzimidazole Linked Pyrrolidines Leading to the Discovery of the Hepatitis C Virus NS5A Inhibitor Pibrentasvir (ABT-530)” (J Med Chem, 2018).
